What all share (type): microsomes
Holding throughout (conditions): Microsome

For test [1], the species on record is Capra hircus. Nature of the test: Induction of magnesium independent calcium-transporting ATPase activity in goat spermatozoa microsomal membranes at 70 nM by spectrophotometry. In short, it runs like this:
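Mg2+-independent Ca2+-ATPase in goat sperm microsomes (2 µg protein) was measured without blockers over varying compound concentrations. Incubation used 3 mM ATP in imidazole/sucrose buffer with EDTA and 2-mercaptoethanol, ±4 mM CaCl2, for 30 min at 37 °C, stopped with ice-cold 7% TCA and read spectrophotometrically. Activity is the difference between the +Ca2+ and −Ca2+ reactions.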

The species entered for test [2] is Capra hircus. Kind of test: Induction of magnesium independent calcium-transporting ATPase activity in goat spermatozoa microsomal membranes at 20 ug by spectrophotometry in presence of […] of calcium channel blocker thapsigargin. The gist of the method:
(§1)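 The compound (20 µg) was added together with a fixed concentration of the blocker. Reactions were stopped with 7% ice-cold TCA and read spectrophotometrically. Ca2+-dependent activity (+Ca2+ minus −Ca2+) is given as percent stimulation or inhibition, averaged over four assays.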

For test [3], the species on record is Capra hircus. Nature of the test: Induction of magnesium independent calcium-transporting ATPase activity in goat spermatozoa microsomal membranes at 20 ug by spectrophotometry in presence of 300 uM of calcium channel blocker verapamil. The gist of the method:
as §1

Test [4] is filed under the species Capra hircus. Nature of the test: Induction of magnesium independent calcium-transporting ATPase activity in goat spermatozoa microsomal membranes at 20 ug by spectrophotometry in presence of 1 mM of calcium channel blocker orthovanadate. The gist of the method:
as §1

As to `CO[C@H]1O[C@H](CS(=O)(=O)C[C@H]2O[C@@H](OC)[C@H](O)[C@H](O)[C@@H]2O)[C@@H](O)[C@H](O)[C@@H]1O`, the Activity in the test filed under Capra hircus [1] is 45%; in the test filed under Capra hircus [2], -27%; in the test listed under Capra hircus [3] it was -5%; in the test filed under Capra hircus [4], -19%.

In the case of `CO[C@H]1O[C@H](CS(=O)(=O)C[C@H]2O[C@H](OC)[C@H](O)[C@@H](O)[C@H]2O)[C@@H](O)[C@H](O)[C@H]1O`, the Activity in the test listed under Capra hircus [1] is 32%; in the test listed under Capra hircus [2] it was -38%; in the test listed under Capra hircus [3], -5%; in the test filed under Capra hircus [4] it was -8%.

On to `CO[C@H]1O[C@H](CS(=O)(=O)C[C@H]2O[C@H](OC)[C@H](O)[C@@H](O)[C@@H]2O)[C@@H](O)[C@H](O)[C@H]1O`, for which the Activity in the test listed under Capra hircus [1] was 36%; in the test listed under Capra hircus [2] it was -28%; in the test listed under Capra hircus [3], -14%; in the test listed under Capra hircus [4] it was -24%.

On to `CO[C@H]1O[C@H](CS(=O)(=O)C[C@H]2O[C@H](OC)[C@@H](O)[C@@H](O)[C@@H]2O)[C@@H](O)[C@H](O)[C@@H]1O`, for which the Activity in the test listed under Capra hircus [1] is 49%; in the test filed under Capra hircus [2] it was -29%; in the test listed under Capra hircus [3], -2%; in the test listed under Capra hircus [4], -27%.

Consider `CO[C@@H]1O[C@H](CS(=O)(=O)C[C@H]2O[C@@H](OC)[C@H](O)[C@H](O)[C@@H]2O)[C@@H](O)[C@@H](O)[C@H]1O`, for which the Activity in the test listed under Capra hircus [1] was 30%; in the test listed under Capra hircus [2], -33%; in the test listed under Capra hircus [3], -8%; in the test listed under Capra hircus [4], -21%.

Turning to `CO[C@H]1O[C@H](CS(=O)(=O)C[C@H]2O[C@H](OC)[C@H](O)[C@@H](O)[C@H]2O)[C@@H](O)[C@H](O)[C@@H]1O`, the Activity in the test listed under Capra hircus [1] is 53%; in the test listed under Capra hircus [2], -36%; in the test listed under Capra hircus [3], -21%; in the test filed under Capra hircus [4], -25%.

Consider `CO[C@H]1O[C@H](CS(=O)(=O)C[C@H]2O[C@H](OC)[C@H](O)[C@@H](O)[C@@H]2O)[C@@H](O)[C@H](O)[C@@H]1O`, for which the Activity is 43% in the test listed under Capra hircus [1], -35% in the test listed under Capra hircus [2], -3% in the test filed under Capra hircus [3] and 4% in the test listed under Capra hircus [4].

Take `CO[C@H]1O[C@H](CS(=O)(=O)C[C@H]2O[C@H](OC)[C@H](O)[C@H](O)[C@@H]2O)[C@@H](O)[C@H](O)[C@H]1O`: the Activity in the test listed under Capra hircus [1] is 30%; in the test listed under Capra hircus [2], -31%; in the test filed under Capra hircus [3] it was -9%; in the test filed under Capra hircus [4], -17%.

The record behind these values is ChEMBL document CHEMBL1629510, “Efficient synthesis of (6-deoxy-glycopyranosid-6-yl) sulfone derivatives and their effect on Ca2+-ATPase” (Eur J Med Chem, 2010).
